From ChEMBL document CHEMBL1921792, “Synthesis and anticonvulsant activity of trans- and cis-2-(2,6-dimethylphenoxy)-N-(2- or 4-hydroxycyclohexyl)acetamides and their amine analogs” (Bioorg Med Chem, 2011)

Columns and labels:
Mus musculus [1] = assay: Neurotoxicity in mouse assessed as inability to maintain equilibrium on rotarod at 30 mg/kg, ip after 0.5 hrs by rotarod test; type: toxicity, organism-based; parameters: dose 30 mg/kg, route intraperitoneal; conditions: in vivo
In short: (§1)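 Drug given ip to mice as a suspension in 0.5% methylcellulose. At the stated time after dosing, each mouse was placed on a 1 inch knurled rod turning at 6 rpm. Neurotoxicity = inability to stay balanced at least 1 min in each of three trials. Scored as animals toxic/animals tested in small groups.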

Mus musculus [2] = assay: Neurotoxicity in mouse assessed as inability to maintain equilibrium on rotarod at 300 mg/kg, ip after 0.5 hrs by rotarod test; type: toxicity, organism-based; parameters: dose 300 mg/kg, route intraperitoneal; conditions: in vivo; in short: as §1
Mus musculus [3] = assay: Neurotoxicity in mouse assessed as inability to maintain equilibrium on rotarod at 30 mg/kg, ip after 4 hrs by rotarod test; type: toxicity, organism-based; parameters: dose 30 mg/kg, route intraperitoneal; conditions: in vivo; in short: as §1
Mus musculus [4] = assay: Neurotoxicity in mouse assessed as inability to maintain equilibrium on rotarod at 100 mg/kg, ip after 4 hrs by rotarod test; type: toxicity, organism-based; parameters: dose 100 mg/kg, route intraperitoneal; conditions: in vivo; in short: as §1
Mus musculus [5] = assay: Neurotoxicity in mouse assessed as inability to maintain equilibrium on rotarod at 300 mg/kg, ip after 4 hrs by rotarod test; type: toxicity, organism-based; parameters: dose 300 mg/kg, route intraperitoneal; conditions: in vivo; in short: as §1
[6] = Neurotoxicity in ip dosed mouse assessed as inability to maintain equilibrium on rotarod by rotarod test; type: toxicity, organism-based; conditions: in vivo
In short: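 Mice dosed ip with a suspension in 0.5% methylcellulose, then placed on a 1 inch knurled plastic rod rotating at 6 rpm. Toxicity = failure to keep equilibrium for at least 1 min in each of three trials.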

[7] = Neurotoxicity in po dosed rat assessed as neurological deficit […]; type: toxicity, organism-based; conditions: in vivo
In short: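 Rats dosed orally with a suspension in 0.5% methylcellulose. Neurological deficit judged by ataxia and loss of placing response and muscle tone.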

Mus musculus [8] = assay: Anticonvulsant activity in ip dosed mouse assessed as protection against maximal electric shock-induced seizures; type: functional; conditions: Mus musculus, ip; read-out: ED50
Rattus norvegicus [9] = assay: Anticonvulsant activity in po dosed rat assessed as protection against maximal electric shock-induced seizures; type: functional
Mus musculus [10] = species: Mus musculus; assay: Protective index, ratio of TD50 for neurotoxicity in mouse to ED50 for inhibition of maximal electroshock-induced seizures in mouse; type: functional
Rattus norvegicus [11] = species: Rattus norvegicus; assay: Protective index, ratio of TD50 for neurotoxicity in rat to ED50 for inhibition of maximal electroshock-induced seizures in rat; type: functional
Rattus norvegicus [12] = assay: Neurotoxicity in rat assessed as neurological deficit at 30 mg/kg, po after 0.25 hrs […]; type: toxicity, organism-based; parameters: dose 30 mg/kg, route oral; conditions: in vivo
In short: (§2)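 Rats given the compound, suspended in 0.5% methylcellulose, by the stated route and dose. Neurological deficit was recorded at the listed times as ataxia and loss of placing response and muscle tone. Reported as number of rats showing toxicity/number tested.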

Rattus norvegicus [13] = assay: Neurotoxicity in rat assessed as neurological deficit at 30 mg/kg, po after 0.5 hrs […]; type: toxicity, organism-based; parameters: dose 30 mg/kg, route oral; conditions: in vivo; in short: as §2
Rattus norvegicus [14] = assay: Neurotoxicity in rat assessed as neurological deficit at 30 mg/kg, po after 1 hr […]; type: toxicity, organism-based; parameters: dose 30 mg/kg, route oral; conditions: in vivo; in short: as §2
Rattus norvegicus [15] = assay: Neurotoxicity in rat assessed as neurological deficit at 30 mg/kg, po after 2 hrs […]; type: toxicity, organism-based; parameters: dose 30 mg/kg, route oral; conditions: in vivo; in short: as §2
Rattus norvegicus [16] = assay: Neurotoxicity in rat assessed as neurological deficit at 30 mg/kg, po after 4 hrs by rotarod test; type: toxicity, organism-based; parameters: dose 30 mg/kg, route oral; conditions: in vivo; in short: as §2
Rattus norvegicus [17] = assay: Neurotoxicity in rat assessed as neurological deficit at 62.5 mg/kg, po after 0.25 hrs; type: toxicity, organism-based; parameters: dose 62.5 mg/kg, route oral; conditions: in vivo
In short: (§3)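 Rats dosed orally with test agent suspended in 0.5% methylcellulose and observed for up to 24 h (time-to-peak-effect design). Neurological deficit was scored as ataxia with loss of placing response and muscle tone. Two rats per dose per time point; results given as number toxic/number tested.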

Rattus norvegicus [18] = assay: Neurotoxicity in rat assessed as neurological deficit at 62.5 mg/kg, po after 0.5 hrs; type: toxicity, organism-based; parameters: dose 62.5 mg/kg, route oral; conditions: in vivo; in short: as §3
Rattus norvegicus [19] = assay: Neurotoxicity in rat assessed as neurological deficit at 62.5 mg/kg, po after 1 hr; type: toxicity, organism-based; parameters: dose 62.5 mg/kg, route oral; conditions: in vivo; in short: as §3
Rattus norvegicus [20] = assay: Neurotoxicity in rat assessed as neurological deficit at 62.5 mg/kg, po after 2 hrs; type: toxicity, organism-based; parameters: dose 62.5 mg/kg, route oral; conditions: in vivo; in short: as §3
Rattus norvegicus [21] = assay: Neurotoxicity in rat assessed as neurological deficit at 62.5 mg/kg, po after 4 hrs; type: toxicity, organism-based; parameters: dose 62.5 mg/kg, route oral; conditions: in vivo; in short: as §3
Rattus norvegicus [22] = assay: Neurotoxicity in rat assessed as neurological deficit at 62.5 mg/kg, po after 6 hrs; type: toxicity, organism-based; parameters: dose 62.5 mg/kg, route oral; conditions: in vivo; in short: as §3
Rattus norvegicus [23] = assay: Neurotoxicity in rat assessed as neurological deficit at 62.5 mg/kg, po after 8 hrs; type: toxicity, organism-based; parameters: dose 62.5 mg/kg, route oral; conditions: in vivo; in short: as §3
Rattus norvegicus [24] = assay: Neurotoxicity in rat assessed as neurological deficit at 62.5 mg/kg, po after 24 hrs; type: toxicity, organism-based; parameters: dose 62.5 mg/kg, route oral; conditions: in vivo; in short: as §3
Rattus norvegicus [25] = assay: Neurotoxicity in rat assessed as neurological deficit at 125 mg/kg, po after 0.25 hrs; type: toxicity, organism-based; parameters: dose 125 mg/kg, route oral; conditions: in vivo; in short: as §2
Rattus norvegicus [26] = assay: Neurotoxicity in rat assessed as neurological deficit at 125 mg/kg, po after 0.5 hrs; type: toxicity, organism-based; parameters: dose 125 mg/kg, route oral; conditions: in vivo; in short: as §2
Rattus norvegicus [27] = assay: Neurotoxicity in rat assessed as neurological deficit at 125 mg/kg, po after 1 hr; type: toxicity, organism-based; parameters: dose 125 mg/kg, route oral; conditions: in vivo; in short: as §2

Cc1cccc(C)c1OCC(=O)NC1CCCCC1O.Cl (racemic; 1)
106 mg/kg: TD50 [6]
>21.218: Ratio TD50/ED50 (Rattus norvegicus [11])
23.6 mg/kg: ED50 (Rattus norvegicus [9])
43 mg/kg: ED50 (Mus musculus [8])
Non-toxic: Activity (Mus musculus [1]) | Activity (Mus musculus [3]) | Activity (Mus musculus [4]) | Activity (Mus musculus [5]) | Activity (Rattus norvegicus [12]) | Activity (Rattus norvegicus [13]) | Activity (Rattus norvegicus [14]) | Activity (Rattus norvegicus [15]) | Activity (Rattus norvegicus [16]) | Activity (Rattus norvegicus [17]) | Activity (Rattus norvegicus [18]) | Activity (Rattus norvegicus [19]) | Activity (Rattus norvegicus [20]) | Activity (Rattus norvegicus [21]) | Activity (Rattus norvegicus [22]) | Activity (Rattus norvegicus [23]) | Activity (Rattus norvegicus [24]) | Activity (Rattus norvegicus [25]) | Activity (Rattus norvegicus [26]) | Activity (Rattus norvegicus [27])
Toxic: Activity (Mus musculus [2])
2.475: Ratio TD50/ED50 (Mus musculus [10])
> 500 mg/kg: TD50 [7]
